From ChEMBL document CHEMBL2417378, “Ligand-protein interactions of selective casein kinase 1δ inhibitors” (J Med Chem, 2013) come the findings set out here.

Bounds are passed on as bounds.

The IC50 is the concentration that gives 50% inhibition. Broadly, the inhibition is the share of the control response that was lost under treatment.

Series [1] concerns the target T1, MAP kinase p38 (Homo sapiens, UniProt O15264+Q15759+Q16539+P53778). Put plainly: Inhibition of p38 (unknown origin). Format: protein assay. In outline:
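p38 IC50 determined by outside SelectScreen profiling service, ATP at Km.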

Series [2] has as its target Casein kinase I isoform epsilon (Homo sapiens, UniProt P49674). The experiment in a line: Inhibition of CK1 epsilon (unknown origin) using PLSRTLpSVASLPGL as substrate after 85 mins by microplate reader analysis.
Series [3] concerns Plasma. The experiment in a line: fCmax in C57Bl/6J mouse plasma at 56 mg/kg, sc by LC/MS analysis. The note with it: in vivo. Format: ADME, organism-based. Also on record: dose 56 mg/kg, route subcutaneous. In outline: (§1)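 Male C57BL/6J mice got a single subcutaneous dose. Plasma and whole brain were taken at 0.5–24 h (n = 4 per time). Brain was homogenized in 60% isopropanol and samples quantified by LC-MS after protein precipitation. Free fraction came from 6 h equilibrium dialysis at 37 °C of plasma or brain homogenate spiked with 1 μM compound.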

Series [4] deals with T2, Voltage-gated inwardly rectifying potassium channel KCNH2 (Homo sapiens, UniProt Q12809). The experiment in a line: Displacement of [3H]dofetilide from human ERG channel. On the technique in general: In a radioligand displacement assay an active substance lowers the binding of a labelled ligand.
T2 sequence (Q12809 whole entry): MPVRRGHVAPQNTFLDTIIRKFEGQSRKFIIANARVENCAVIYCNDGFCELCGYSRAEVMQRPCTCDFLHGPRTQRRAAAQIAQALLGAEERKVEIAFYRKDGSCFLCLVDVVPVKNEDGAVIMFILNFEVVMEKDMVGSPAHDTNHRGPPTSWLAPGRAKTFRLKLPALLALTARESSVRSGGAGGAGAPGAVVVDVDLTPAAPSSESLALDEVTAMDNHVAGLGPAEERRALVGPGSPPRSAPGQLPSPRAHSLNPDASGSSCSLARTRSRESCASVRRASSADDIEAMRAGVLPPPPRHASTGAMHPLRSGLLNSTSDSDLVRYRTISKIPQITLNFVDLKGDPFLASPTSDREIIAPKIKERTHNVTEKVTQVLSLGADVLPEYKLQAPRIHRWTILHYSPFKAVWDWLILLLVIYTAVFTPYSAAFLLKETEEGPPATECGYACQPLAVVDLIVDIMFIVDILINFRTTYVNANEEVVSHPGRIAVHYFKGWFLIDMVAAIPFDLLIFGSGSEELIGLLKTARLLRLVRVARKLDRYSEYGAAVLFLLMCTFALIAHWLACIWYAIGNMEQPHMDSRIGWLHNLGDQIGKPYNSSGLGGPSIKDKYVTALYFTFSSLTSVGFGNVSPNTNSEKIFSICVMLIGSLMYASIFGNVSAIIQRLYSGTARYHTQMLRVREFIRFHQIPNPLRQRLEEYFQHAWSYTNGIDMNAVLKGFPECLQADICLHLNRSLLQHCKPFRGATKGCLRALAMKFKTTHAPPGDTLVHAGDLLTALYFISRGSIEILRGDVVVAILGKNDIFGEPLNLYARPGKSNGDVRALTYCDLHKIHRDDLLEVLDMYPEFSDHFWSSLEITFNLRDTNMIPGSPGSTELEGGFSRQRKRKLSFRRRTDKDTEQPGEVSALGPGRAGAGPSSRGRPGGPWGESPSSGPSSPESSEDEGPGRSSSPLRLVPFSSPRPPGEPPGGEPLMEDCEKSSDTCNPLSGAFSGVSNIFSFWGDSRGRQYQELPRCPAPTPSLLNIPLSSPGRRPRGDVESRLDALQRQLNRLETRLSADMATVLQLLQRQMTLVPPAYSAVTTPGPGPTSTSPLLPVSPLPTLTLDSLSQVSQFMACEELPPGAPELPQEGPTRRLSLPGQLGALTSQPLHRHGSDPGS
Series [5] relates to Brain. Put plainly: fCmax in C57Bl/6J mouse brain at 56 mg/kg, sc by LC/MS analysis. Format: ADME, organism-based. Also on record: dose 56 mg/kg, route subcutaneous. The note with it: in vivo. In outline: as §1
Series [6] has as its target T3, Casein kinase I isoform delta (Homo sapiens, UniProt P48730). Put plainly: Inhibition of CK1 delta (unknown origin) using PLSRTLpSVASLPGL as substrate after 60 mins by microplate reader analysis.
The target of series [7] is T2, Voltage-gated inwardly rectifying potassium channel KCNH2. Put plainly: Inhibition of human ERG channel by electrophysiological method.
The target of series [8] is T3, Casein kinase I isoform delta. The experiment in a line: Inhibition of human CK1 delta transfected in african green monkey cos7 cells after overnight incubation by whole cell assay. Format: cell-based, COS-7. In outline:
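COS-7 cells in DMEM with 10% FBS were co-transfected by lipofection with mPER3-GFP and human CK1δ plasmids (1:11), then plated. Compounds, diluted in Opti-MEM, were tested at 11 concentrations overnight at 37 °C. Cells were fixed in 4% paraformaldehyde and Hoechst-stained, and nuclear translocation of mPER3-GFP was imaged on ArrayScan.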

Series [9] is filed under the species Homo sapiens. The experiment in a line: Inhibition of PKA alpha (unknown origin) at 1 uM.
Series [10] has as its system Brain. The experiment in a line: fCmax in C57Bl/6J mouse brain at 32 mg/kg, sc by LC/MS analysis. Format: ADME, organism-based. The arrangement: dose 32 mg/kg, route subcutaneous. The note with it: in vivo. In outline: as §1
In series [11] the target is T1, MAP kinase p38. The experiment in a line: Inhibition of p38 (unknown origin) at 1 uM. Format: protein assay.
For series [12], the target named is Casein kinase I isoform alpha (Homo sapiens) (UniProt P48729). The experiment in a line: Inhibition of CK1 alpha (unknown origin) at 1 uM.
The target of series [13] is Tyrosine-protein kinase Lck (Homo sapiens) (UniProt P06239). The experiment in a line: Inhibition of LCK (unknown origin) at 1 uM.
For series [14], the target named is Epidermal growth factor receptor (Homo sapiens) (UniProt P00533). The experiment in a line: Inhibition of EGFR (unknown origin) at 1 uM.
Sequence of Epidermal growth factor receptor (Homo sapiens) (P00533 whole entry): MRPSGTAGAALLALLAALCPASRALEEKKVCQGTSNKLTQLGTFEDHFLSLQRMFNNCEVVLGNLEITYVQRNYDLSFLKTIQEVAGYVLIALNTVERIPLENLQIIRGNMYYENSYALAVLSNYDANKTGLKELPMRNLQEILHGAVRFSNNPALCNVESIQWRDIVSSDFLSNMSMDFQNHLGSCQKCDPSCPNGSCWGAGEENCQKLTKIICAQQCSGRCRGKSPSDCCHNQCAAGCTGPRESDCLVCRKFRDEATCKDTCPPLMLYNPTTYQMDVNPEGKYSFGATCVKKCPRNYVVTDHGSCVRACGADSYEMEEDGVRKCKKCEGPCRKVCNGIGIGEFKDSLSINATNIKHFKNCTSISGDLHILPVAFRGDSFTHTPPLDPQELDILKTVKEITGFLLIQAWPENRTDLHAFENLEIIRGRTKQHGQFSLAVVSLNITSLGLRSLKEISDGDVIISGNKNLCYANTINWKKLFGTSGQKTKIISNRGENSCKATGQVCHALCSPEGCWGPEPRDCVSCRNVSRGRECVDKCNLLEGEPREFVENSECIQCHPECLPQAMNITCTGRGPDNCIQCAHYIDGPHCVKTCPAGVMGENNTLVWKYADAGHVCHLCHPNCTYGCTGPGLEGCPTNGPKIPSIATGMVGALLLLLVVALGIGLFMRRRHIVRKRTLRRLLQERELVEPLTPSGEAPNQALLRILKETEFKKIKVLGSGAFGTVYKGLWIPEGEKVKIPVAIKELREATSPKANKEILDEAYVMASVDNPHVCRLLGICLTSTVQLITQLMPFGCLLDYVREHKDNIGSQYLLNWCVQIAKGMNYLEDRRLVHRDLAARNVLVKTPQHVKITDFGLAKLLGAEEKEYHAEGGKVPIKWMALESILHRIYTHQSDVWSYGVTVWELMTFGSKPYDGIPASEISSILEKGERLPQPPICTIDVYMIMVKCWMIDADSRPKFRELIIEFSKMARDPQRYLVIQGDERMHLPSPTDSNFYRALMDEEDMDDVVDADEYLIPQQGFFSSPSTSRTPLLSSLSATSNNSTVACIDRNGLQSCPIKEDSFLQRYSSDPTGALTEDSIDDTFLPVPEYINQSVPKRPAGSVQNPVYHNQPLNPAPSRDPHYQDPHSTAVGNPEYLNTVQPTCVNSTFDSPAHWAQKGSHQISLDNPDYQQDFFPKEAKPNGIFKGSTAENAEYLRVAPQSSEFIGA
Series [15] addresses Mitogen-activated protein kinase kinase kinase kinase 4 (Homo sapiens) (UniProt O95819). Put plainly: Inhibition of MAP4K4 (unknown origin) at 1 uM.
Series [16] concerns Plasma. The experiment in a line: fCmax in C57Bl/6J mouse plasma at 32 mg/kg, sc by LC/MS analysis. Format: ADME, organism-based. The arrangement: dose 32 mg/kg, route subcutaneous. The note with it: in vivo. In outline: as §1
Series [17] deals with hERG (KCNH2). Put plainly: Therapeutic index, ratio of EC50 for human ERG channel to fCmax in mouse plasma. Format: cell-free. The note with it: read-out: TI.
In series [18] the test system is Mus musculus. Put plainly: In vivo inhibition of CK1 delta in C57Bl/6J mouse circardian rhythm model assessed as delay in phase shift at 56 mg/kg, sc after 3 days. Format: functional. The note with it: route subcutaneous. In outline: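 Mice received 56 mg/kg subcutaneously for 3 days. Phase shift was taken as the start of the active period after dosing minus before dosing.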

Series [19] can be described thus: Ratio of fCmax in brain to plasma of C57Bl/6J mouse. Format: ADME, cell-free. Put shortly: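 Male C57BL/6J mice given a single subcutaneous dose (56 mg/kg unless noted). Plasma and whole brain were taken under isoflurane at 0.5, 1, 2, 4, 8 and 24 h (n = 4 per time point). Brain was homogenised in 4 volumes of 60% isopropanol, and samples were quantified by LC-MS after protein precipitation. Free fractions came from equilibrium dialysis of 1 μM-spiked plasma or brain homogenate (6 h, 37 °C, n = 6).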

The target in series [20] is Tyrosine-protein kinase Lyn (Homo sapiens) (UniProt P07948). The experiment in a line: Inhibition of LYN (unknown origin) at 1 uM.
In series [21] the target is Mitogen-activated protein kinase 14 (Homo sapiens) (UniProt Q16539). Put plainly: Inhibition of MAPK14 (unknown origin) at 1 uM.
Sequence of Mitogen-activated protein kinase 14 (Homo sapiens) (Q16539 whole entry): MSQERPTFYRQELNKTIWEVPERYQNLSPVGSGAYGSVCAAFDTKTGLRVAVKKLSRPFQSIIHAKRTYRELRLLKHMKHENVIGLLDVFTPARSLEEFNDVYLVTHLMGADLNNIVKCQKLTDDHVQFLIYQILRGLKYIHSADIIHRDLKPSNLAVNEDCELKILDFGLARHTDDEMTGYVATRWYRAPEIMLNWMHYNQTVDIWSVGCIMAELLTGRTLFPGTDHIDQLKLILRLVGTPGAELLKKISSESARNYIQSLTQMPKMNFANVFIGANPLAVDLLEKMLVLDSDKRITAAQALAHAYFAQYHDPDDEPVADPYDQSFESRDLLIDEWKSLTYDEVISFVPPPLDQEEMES
Series [22] addresses Rho-associated protein kinase 2 (Homo sapiens) (UniProt O75116). The experiment in a line: Inhibition of ROCK2 (unknown origin) at 1 uM.
In series [23] the target is Tyrosine-protein kinase ABL1 (Homo sapiens) (UniProt P00519). The experiment in a line: Inhibition of ABL (unknown origin) at 1 uM.
In series [24] the target is JNK2/JNK3 (Homo sapiens) (UniProt P53779+P45984). Put plainly: Inhibition of JNK 2/3 (unknown origin) at 1 uM. Format: protein assay.
The target of series [25] is hERG (KCNH2) (Homo sapiens, UniProt Q12809). The experiment in a line: Displacement of [3H]dofetilide from human ERG channel at 10 uM. The note with it: probe [3H]dofetilide.

Sequence of Casein kinase I isoform epsilon (P49674 whole entry, canonical isoform): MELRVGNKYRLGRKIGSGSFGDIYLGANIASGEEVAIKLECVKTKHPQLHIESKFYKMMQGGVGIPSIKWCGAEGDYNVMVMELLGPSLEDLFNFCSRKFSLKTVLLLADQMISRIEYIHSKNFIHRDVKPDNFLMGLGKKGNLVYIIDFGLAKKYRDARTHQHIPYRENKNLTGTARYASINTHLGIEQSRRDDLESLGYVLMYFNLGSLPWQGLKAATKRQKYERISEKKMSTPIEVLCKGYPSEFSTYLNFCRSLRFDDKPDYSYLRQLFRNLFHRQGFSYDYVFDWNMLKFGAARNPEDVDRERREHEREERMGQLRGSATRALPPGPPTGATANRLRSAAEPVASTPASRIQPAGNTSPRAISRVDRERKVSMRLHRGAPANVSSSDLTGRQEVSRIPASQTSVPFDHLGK
T3 sequence (P48730 whole entry, canonical isoform): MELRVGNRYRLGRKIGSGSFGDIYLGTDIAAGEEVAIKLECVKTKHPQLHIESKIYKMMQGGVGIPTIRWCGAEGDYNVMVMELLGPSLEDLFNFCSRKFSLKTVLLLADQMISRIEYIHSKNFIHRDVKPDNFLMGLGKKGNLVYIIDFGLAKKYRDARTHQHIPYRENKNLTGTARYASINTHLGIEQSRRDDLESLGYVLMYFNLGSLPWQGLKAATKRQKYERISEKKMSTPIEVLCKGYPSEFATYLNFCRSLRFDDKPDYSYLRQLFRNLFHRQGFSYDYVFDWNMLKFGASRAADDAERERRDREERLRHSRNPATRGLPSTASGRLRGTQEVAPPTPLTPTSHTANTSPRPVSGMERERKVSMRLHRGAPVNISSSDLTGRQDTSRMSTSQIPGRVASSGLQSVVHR
Sequence of Mitogen-activated protein kinase kinase kinase kinase 4 (Homo sapiens) (O95819 2-1239 limits assumed): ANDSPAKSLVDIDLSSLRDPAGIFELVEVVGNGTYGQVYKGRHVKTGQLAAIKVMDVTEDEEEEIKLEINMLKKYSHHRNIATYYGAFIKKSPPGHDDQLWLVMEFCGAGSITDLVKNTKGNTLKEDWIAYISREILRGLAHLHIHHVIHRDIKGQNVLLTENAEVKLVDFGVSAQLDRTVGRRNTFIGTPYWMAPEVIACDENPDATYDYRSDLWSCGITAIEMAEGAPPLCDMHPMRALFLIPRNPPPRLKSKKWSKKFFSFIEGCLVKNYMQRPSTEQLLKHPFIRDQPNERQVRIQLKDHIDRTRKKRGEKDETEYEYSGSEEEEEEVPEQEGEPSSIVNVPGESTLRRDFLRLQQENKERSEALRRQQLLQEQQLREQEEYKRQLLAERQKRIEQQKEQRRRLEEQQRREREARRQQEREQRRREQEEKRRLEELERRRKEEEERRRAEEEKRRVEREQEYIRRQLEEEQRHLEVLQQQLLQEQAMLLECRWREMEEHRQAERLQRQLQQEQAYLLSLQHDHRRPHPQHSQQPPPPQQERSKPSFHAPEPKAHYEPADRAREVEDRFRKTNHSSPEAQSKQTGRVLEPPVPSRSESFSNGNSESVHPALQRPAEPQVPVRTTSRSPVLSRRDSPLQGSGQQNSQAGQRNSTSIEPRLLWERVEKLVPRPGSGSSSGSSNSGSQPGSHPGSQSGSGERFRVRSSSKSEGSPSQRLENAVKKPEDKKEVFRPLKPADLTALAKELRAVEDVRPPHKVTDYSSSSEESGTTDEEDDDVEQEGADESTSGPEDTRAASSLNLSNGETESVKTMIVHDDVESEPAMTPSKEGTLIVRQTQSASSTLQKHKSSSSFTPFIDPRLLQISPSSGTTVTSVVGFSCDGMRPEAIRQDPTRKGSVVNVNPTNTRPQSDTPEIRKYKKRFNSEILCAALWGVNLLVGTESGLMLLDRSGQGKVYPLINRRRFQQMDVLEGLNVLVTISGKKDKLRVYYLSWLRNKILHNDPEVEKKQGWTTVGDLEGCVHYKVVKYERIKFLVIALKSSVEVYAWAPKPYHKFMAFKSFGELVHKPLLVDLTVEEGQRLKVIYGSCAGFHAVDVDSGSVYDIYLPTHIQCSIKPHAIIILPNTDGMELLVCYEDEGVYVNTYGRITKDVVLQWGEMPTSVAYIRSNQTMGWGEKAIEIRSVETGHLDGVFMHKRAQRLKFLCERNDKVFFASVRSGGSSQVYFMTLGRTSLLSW

With `Cn1cc(-c2ccnc(C3COCCN3)c2)c(-c2ccc(F)cc2)n1` (single isomer, unassigned; (-)), the IC50 in [1] is > 1000 nM; in series [2], 28.2 nM; in [4], 25900 nM; in series [6], 5.3 nM; in series [7], 4430 nM; in [8], 90 nM. The fCmax stood at 1.95 µM in series [3] and 3.7 µM in series [5].
Turning to `CNCc1cc(-c2cn(C)nc2-c2ccc(F)cc2)ccn1`, the IC50 in series [1] was determined as 3040 nM; in series [2] it was 67.2 nM; in [6] it was 12.9 nM; in [8] it was 63.8 nM. Besides, the fCmax in series [3] was 9.66 µM; in series [5], 7.53 µM.
Turning to `Nc1nccc(-c2c(-c3ccc(F)cc3)ncn2C2CCCCC2)n1`, the inhibition in series [9], in series [11], in [12], in series [13], in series [14] and in series [15] was > 50% each time. Besides, the fCmax worked out at 0.241 µM in series [10] and 0.752 µM in [16]. The molecule also had an IC50 in [1] of 39.2 nM.
Regarding `Cn1cc(-c2ccnc3c2OCCNC3)c(-c2ccc(F)cc2)n1`, the selectivity ratio in series [17] was 3. Besides, the IC50 in series [1] was 654 nM; in series [2], 27 nM; in series [4] it was > 79600 nM; in series [7], 25700 nM; in series [8] it was 39 nM. For the same molecule, in series [18], the Time is 175 min. The fCmax came to 8.82 µM in series [3] and 2.97 µM in [5]. In addition, the Kp uu in series [19] worked out at 0.33.
Turning to `Cn1cc(-c2ccncc2)c(-c2ccc(F)cc2)n1`, the IC50 in series [1] came to 126 nM; in series [2], 305 nM; in series [6] it was 48.1 nM; in [8], 545 nM. Moreover, the inhibition in series [11] is 85%; in series [20], 70.5%; in [21], 55%; in series [22], 52%; in [23], 61%; in [14], 80%. The inhibition was found to be 66% in series [15] and 48% in [24].
For the molecule `Cn1cc(-c2ccnc(CO)c2)c(-c2ccc(F)cc2)n1`, the IC50 in series [2] came to 81.6 nM; in series [6], 14.2 nM; in series [8], 237 nM. Further, in [11], the inhibition stood at 42%. Also, testing at 10 µM in [25] gave an inhibition of 6%.
